Reference: paper PMC3594358 (Nature structural & molecular biology, 2013)

Tests used:
U2OS cells = experiment: Survival following Olaparib; assay type: cell-based; conditions: percentage survival
BRCA1 mutant cells = conditions: ref [39],[40], cited from earlier work
[1] = test system: 53BP1 −/− mouse embryonic fibroblasts; experiment: Metaphase spreads, radial chromosomes, 53BP1 −/− MEFs; assay type: cell-based; conditions: TIP60 siRNA + Olaparib; 53BP1 −/− vs 53BP1 +/+ MEFs
In short: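 53BP1+/+ and 53BP1−/− MEFs were transfected with control or mouse TIP60 siRNA using RNAiMax, analysed 48–72 h later, and treated with Olaparib. Cells were arrested with 0.5 μM nocodazole for 3–4 h, swollen in 75 mM KCl, fixed on ice in 3:1 methanol/acetic acid, dropped onto slides at 55°C and Giemsa-stained. Metaphases were scored for radial chromosomes, with significance by Fisher's exact test.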

BRCA1 = experiment: ChIP-qPCR BRCA1 at U2OS-DSB-reporter locus; assay type: cell-based; conditions: 0.5 μM TSA for 5 hours vs DMSO; DSBs induced by mCherry-LacI-FokI
In short: (§1)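 U2OS-DSB-reporter cells were given 0.5 μM TSA or DMSO, for 5 h where stated, and DSBs were induced by mCherry-LacI-FokI. Cells were formaldehyde-crosslinked, and chromatin was sonicated to 200–500 bp and immunoprecipitated overnight at 4°C with antibody to 53BP1, BRCA1 or H4ac. After washing and de-crosslinking, SYBR Green qPCR was run at reporter primer sets, quantified against diluted-input standard curves, with S.E.M. and Student t test.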

53BP1 = experiment: ChIP-qPCR 53BP1 at U2OS-DSB-reporter locus; assay type: cell-based; conditions: 0.5 μM TSA, 5 hours before DSB induction by mCherry-LacI-FokI; locus p4
In short: as §1

H4K20me2 in U2OS cells = experiment: Immunoblot of total H4K20me2; assay type: cell-based; conditions: acid-eluted histones from U2OS cells, 0.5 μM TSA, 5 hours
H4ac = experiment: ChIP-qPCR H4ac at U2OS-DSB-reporter locus; assay type: cell-based; conditions: 0.5 μM TSA vs DMSO; DSBs induced by mCherry-LacI-FokI
In short: as §1

RPA = RPA accumulation at LacI-FokI DSBs; assay type: cell-based; conditions: U2OS-DSB-reporter cells; TSA 0.5 μM vs DMSO; 200 cells per group, at least 2 independent experiments
In short: (§2)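 U2OS cells carrying the LacI-FokI DSB reporter were grown in DMEM with 10% calf serum and siRNA-transfected, then analysed 48–72 h later. DSBs were induced with mCherry-LacI-FokI, with DMSO or 0.5 μM TSA. Coverslips were fixed, permeabilised and immunostained for RPA or Rad51, then mounted with DAPI. The mCherry signal marked the damaged area, where focus presence or intensity was scored after background subtraction per cell.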

Rad51 = Rad51 accumulation at LacI-FokI DSBs; assay type: cell-based; conditions: U2OS-DSB-reporter cells; TSA 0.5 μM vs DMSO; 200 cells per group, at least 2 independent experiments
In short: as §2

[2] = test system: BRCA1 and 53BP1 at subtelomeric chromatin in 293T cells; experiment: ChIP BRCA1 and 53BP1 at subtelomeric regions, TRF1-FokI; assay type: cell-based; conditions: 293T cells expressing TRF1-FokI, TSA treatment
In short: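 293T cells were transfected with a TRF1-FokI plasmid; controls lacked TRF1-FokI. 16 h later cells were cross-linked in 1% formaldehyde for 10 min and quenched with 0.125 M glycine. Chromatin was sonicated to 200–500 bp and immunoprecipitated overnight at 4°C with BRCA1 or 53BP1 antibodies on protein A agarose. After salt/LiCl/TE washes, chromatin was de-crosslinked overnight at 65°C, then subtelomeric SYBR Green qPCR against input standard curves.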

53BP1 IRIF in U2OS cells = experiment: 53BP1 IRIF; assay type: cell-based; conditions: HDACi 5 hours prior to 10 Gy IR (TSA 0.5 µM), fixed 5 hours later
In short: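 U2OS cells on coverslips were fixed and permeabilized, then incubated with primary antibody against 53BP1, washed in PBST, and incubated with secondary antibody. Coverslips were mounted in DAPI-containing medium. Images were captured on the same day at equal exposure in 8-bit grayscale and analysed on unmodified images.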

53BP1-Tudor = experiment: NMR titration of 53BP1-Tudor with H4 peptide; assay type: binding
In short: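 0.3 mM 15N-labelled 53BP1-Tudor titrated with unlabelled H4 peptide (synthetic H4K20me2, aa 14-27) from a 15 mM stock and followed by 1H-15N HSQC. In the reverse titration, 0.5 mM 13C/15N-labelled recombinant H4KC20me2 (aa 14-27, dimethyl-lysine analogue) received unlabelled Tudor from a 5 mM stock and was followed by 1H-13C HSQC.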

O=C(c1cc(Cc2n[nH]c(=O)c3ccccc23)ccc1F)N1CCN(C(=O)C2CC2)CC1 [Olaparib]
sensitivity to Olaparib, TIP60 deficiency with accompanying 53BP1 knockdown (U2OS cells; TIP60 and 53BP1 siRNA): reversed
sensitivity to Olaparib, TIP60 deficiency (U2OS cells; TIP60 siRNA): hypersensitivity
sensitivity to Olaparib, BRCA1 mutation with 53BP1 nullizygosity (BRCA1 mutant cells; BRCA1 mutation and 53BP1 nullizygosity): reversed
sensitivity to Olaparib, BRCA1 mutation (BRCA1 mutant cells; BRCA1 mutation): hypersensitivity
impact of TIP60 knockdown on radial chromosome formation by 53BP1 nullizygosity [1]: strongly mitigated

CC(/C=C/C(=O)NO)=C\[C@@H](C)C(=O)c1ccc(N(C)C)cc1 [TSA, trichostatin A]
increase in BRCA1 occupancy (BRCA1): ~4 fold
53BP1 association (53BP1): diminished
total H4K20me2 (H4K20me2 in U2OS cells): did not affect
H4 acetylation (H4ac) (H4ac): elevated
RPA accumulation at the LacI-FokI reporter after RVB1 or TIP60 knockdown (RPA): restored
Rad51 accumulation at the LacI-FokI reporter after RVB1 or TIP60 knockdown (Rad51): restored
response of BRCA1 and 53BP1 at subtelomeric chromatin [2]: divergent response
53BP1 IRIF (53BP1 IRIF in U2OS cells): strongly reduced

H4K20me2: H4K20me2 peptide (aa 14-27) chemically synthesized
shifts of Trp1495 side chain resonances (53BP1-Tudor; ^1H-^13C HSQC, 298 K, pH 7.0): large downfield shifts
downfield shift of Trp1495 indole HN proton (53BP1-Tudor; ^1H-^15N HSQC, 0.3 mM ^15N-labeled 53BP1-Tudor, 298 K, 25 mM sodium phosphate, pH 7.0): 0.8 p.p.m.
changes in chemical shift of 53BP1-Tudor binding cage residues (Trp1495, Tyr1502, Phe1519, Asp1521, Tyr1523) (53BP1-Tudor; ^1H-^15N HSQC, 298 K, 25 mM sodium phosphate, pH 7.0): pronounced changes in chemical shift

non-methylated H4K20 peptide: corresponding non-methylated peptide, control
Trp1495 indole HN shift, in words (53BP1-Tudor; ^1H-^15N HSQC, 53BP1-Tudor titrated with non-methylated peptide, vs H4K20me2): markedly reduced
